# Laboratory results published in PubChem BioAssay AID624363 (Broad Institute, 2012).
# Test system: SK-MEL-5 TRPM1 promoter luciferase reporter, 24 h
# Experiment: inhibitors of MITF-driven TRPM1 reporter, dose response, cell-based, SK-MEL-5, luciferase, dry powder, set 5 (AID 624363)
# In short: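 Material: SK-MEL-5 TRPM1 promoter luciferase reporter cells / Quantity: 2000 reporter cells per well / Incubation: compound exposure 24 h at 37 °C, one day after plating / Benchmarks: parthenolide at 27 µM as positive control / Buffer or medium: phenol red-free DMEM, 10% FBS / Detection: SteadyGlo luciferase luminescence after 5 min at room temperature / Compound: pin-transferred compounds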
row,Compound,AC50
1,O=C(NC1=C(N2CCOCC2)C(=O)c2ccccc2C1=O)c1ccc(Br)cc1,12.5 µM
2,C=CCNC1=C(N2CCOCC2)C(=O)c2ccccc2C1=O,2.54 µM
3,NC1=C(c2ccc(OC(F)(F)F)cc2)C(=O)c2ccccc2C1=O,20.4 µM
4,O=C1C(NS(=O)(=O)c2ccc(Br)s2)=C(N2CCSCC2)C(=O)c2ccccc21,22.7 µM
5,O=C1C=C(NS(=O)(=O)c2ccc(Br)cc2)C(=O)c2ccccc21,9.16 µM
6,COc1ccc(S(=O)(=O)N(C(C)=O)c2ccc(OC(C)=O)c3ccccc23)cc1[N+](=O)[O-],6.42 µM
7,CC1CCN(CC(CS(=O)(=O)c2ccc([N+](=O)[O-])cc2)N2CCC(C)CC2)CC1 (configuration not stated),2.71 µM
8,O=C1C(NS(=O)(=O)c2ccc(Br)s2)=C(N2CCCCC2)C(=O)c2ccccc21,23.3 µM
9,O=C1C(NS(=O)(=O)c2ccc(Br)cc2)=C(N2CCCCC2)C(=O)c2ccccc21,27.7 µM
10,CC(=O)N(C)C1=C(N2CCN(C)CC2)C(=O)c2ccccc2C1=O,0.404 µM
11,O=C1C(Nc2ccccc2)=C(NS(=O)(=O)c2ccccc2[N+](=O)[O-])C(=O)c2ccccc21,16.9 µM
12,CC(=O)N(C)C1=C(N2CCCCC2)C(=O)c2ccccc2C1=O,0.796 µM
13,CN1CCN(C2=C(NS(=O)(=O)c3ccc(Br)s3)C(=O)c3ccccc3C2=O)CC1,1.98 µM
14,CCN(CC)CCNC1=C(Nc2ccccc2)C(=O)c2ccccc2C1=O,4.88 µM
15,O=C(NC1=C(c2ccccc2)C(=O)c2ccccc2C1=O)c1ccccc1,6.93 µM
16,CC(=O)NC1=C(c2ccc(Cl)cc2)C(=O)c2ccccc2C1=O,3.45 µM
17,CCN(CC)CCCCNC1=C(Nc2ccccc2)C(=O)c2ccccc2C1=O,4.14 µM
18,CCN1CCN(C2=C(NS(=O)(=O)c3ccc(Br)cc3)C(=O)c3ccccc3C2=O)CC1,8.69 µM
19,O=C1C(NCCCN2CCOCC2)=C(Nc2ccccc2)C(=O)c2ccccc21,3.7 µM
20,CN1CCN(C2=C(NS(=O)(=O)c3ccccc3)C(=O)c3ccccc3C2=O)CC1,1.09 µM
21,O=C1C(NS(=O)(=O)c2ccc(Br)s2)=C(N2CCOCC2)C(=O)c2ccccc21,15 µM

row,Compound,AC50
1,COc1ccc(C2=C(NC(=O)c3cccc(OC)c3)C(=O)c3ccccc3C2=O)cc1,6.98 µM
2,CN1CCN(C2=C(NC(=O)c3ccccc3)C(=O)c3ccccc3C2=O)CC1,1.04 µM
3,O=C1C(Nc2ccccc2)=C(N2CCN(c3ccccc3)CC2)C(=O)c2ccccc21,12.1 µM
4,Cc1ccc(C(=O)NC2=C(c3ccc(OC(F)(F)F)cc3)C(=O)c3ccccc3C2=O)o1,13.4 µM
5,CN1CCN(C2=C(Nc3ccccc3)C(=O)c3ccccc3C2=O)CC1,7.78 µM
6,NC1=C(NC(=O)c2ccccc2)C(=O)c2ccccc2C1=O,4.08 µM
7,COc1ccc(C2=C(NC(=O)c3ccc(Cl)cc3)C(=O)c3ccccc3C2=O)cc1,15.3 µM
8,C=CCNC1=C(NCCN(CC)CC)C(=O)c2ccccc2C1=O,4.88 µM
9,C=CCNC1=C(N(C)C(C)=O)C(=O)c2ccccc2C1=O,0.0923 µM
10,O=C1C(NS(=O)(=O)c2cccs2)=C(c2ccccc2)C(=O)c2ccccc21,10.5 µM
11,O=C(NC1=C(c2ccccc2)C(=O)c2ccccc2C1=O)c1ccco1,9.7 µM
12,COc1ccc(C2=C(NC(C)=O)C(=O)c3ccccc3C2=O)cc1,4.84 µM
13,CCN1CCN(C2=C(NC(=O)c3ccccc3)C(=O)c3ccccc3C2=O)CC1,0.783 µM
14,NC1=C(NS(=O)(=O)c2cccs2)C(=O)c2ccccc2C1=O,4.17 µM
15,O=C1C(NS(=O)(=O)c2ccccc2)=C(N2CCCCC2)C(=O)c2ccccc21,22.2 µM
16,NC1=C(c2ccccc2)C(=O)c2ccccc2C1=O,4.34 µM
17,O=C(NC1=C(c2ccc(OC(F)(F)F)cc2)C(=O)c2ccccc2C1=O)c1ccccc1,18.9 µM
18,O=C1C(NS(=O)(=O)c2ccccc2)=C(N2CCOCC2)C(=O)c2ccccc21,19.3 µM
19,C=CCNC1=C(NC(=O)c2ccccc2)C(=O)c2ccccc2C1=O,26.5 µM
20,CCN1CCN(C2=C(NS(=O)(=O)c3cccs3)C(=O)c3ccccc3C2=O)CC1,2.96 µM
21,C=CCNC1=C(N2CCN(CC)CC2)C(=O)c2ccccc2C1=O,4.47 µM
